Results taken from ChEMBL document CHEMBL1821637, “Selective cytotoxicity of oxysterols through structural modulation on rings A and B. Synthesis, in vitro evaluation, and SAR” (J Med Chem, 2011).

Legend:
HT-29 [1] = experiment: Cytotoxicity against human HT-29 cells assessed as cell viability after 48 hrs by alamar blue assay; assay type: functional, cell-based; details: for IC50: HT-29, 48 h
Outline: (§1)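 Alamar Blue viability assay on the human cell line named (origins given: HT-29 colorectal adenocarcinoma, HepG2 hepatocellular carcinoma, LAMA-84 myeloid leukemia, A549 lung adenocarcinoma, PC3 prostate metastasis, MCF-7 breast adenocarcinoma, ARPE-19 retinal pigment epithelium, BJ skin fibroblast). Exposure was 48 h. Sterol stocks were made in DMSO. IC50 is the concentration inhibiting 50% of cellular growth, given as the mean of at least three separate experiments.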

[2] = Cytotoxicity against human ARPE19 cells assessed as cell viability after 48 hrs by alamar blue assay; assay type: cell-based, ARPE-19; details: for IC50: Homo sapiens, ARPE-19, 48 h; for Activity: human, arpe-19, 48 h; outline: as §1
HT-29 [3] = experiment: Selectivity index, ratio of IC50 for human ARPE19 cells to IC50 for human HT-29 cells; assay type: functional
SH-SY5Y = experiment: Cytotoxicity against human SH-SY5Y cells assessed as cell viability after 48 hrs by alamar blue assay; assay type: functional, cell-based
Outline: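 SH-SY5Y cells grown in DMEM/F12 (1:1) with L-glutamine, 10% heat-inactivated FBS, 100 units/mL penicillin and 0.1 mg/mL streptomycin, pH 7.4. Seeded at 5 10^3 cells/well and exposed to the sterols (DMSO stocks) for 48 h. Alamar Blue read-out. IC50 is the concentration inhibiting 50% of growth, mean of at least three separate experiments.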

HT-29 [4] = experiment: Cytotoxicity against human HT-29 cells assessed as inhibition of cell growth after 96 hrs by alamar blue assay; assay type: functional, cell-based; details: HT-29, 96 h
Outline: (§2)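 HT-29 and ARPE-19 cells exposed for 96 h. ARPE-19 seeded at 5 10^3 cells/well for this period. Sterol stocks in DMSO. Viability by Alamar Blue. IC50 is the concentration inhibiting 50% of cellular growth, mean of at least three separate experiments.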

A549 = experiment: Cytotoxicity against human A549 cells assessed as cell viability after 48 hrs by alamar blue assay; assay type: functional, cell-based; details: for IC50: A549, 48 h
Outline: as §1, with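 “DMSO.” for “DMSO. IC50 is the concentration inhibiting 50% of cellular growth, given as the mean of at least three separate experiments.”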

HepG2 = experiment: Cytotoxicity against human HepG2 cells assessed as cell viability after 48 hrs by alamar blue assay; assay type: functional, cell-based; details: for IC50: HepG2, 48 h; outline: as §1
PC-3 = experiment: Cytotoxicity against human PC3 cells assessed as cell viability after 48 hrs by alamar blue assay; assay type: functional, cell-based; details: for IC50: PC-3, 48 h; outline: as §1
BJ = experiment: Cytotoxicity against human BJ cells assessed as cell viability after 48 hrs by alamar blue assay; assay type: cell-based; details: for IC50: Homo sapiens, BJ; for Activity: human, bj; outline: as §1
MCF7 = experiment: Cytotoxicity against human MCF7 cells assessed as cell viability after 48 hrs by alamar blue assay; assay type: functional, cell-based; details: for IC50: MCF7, 48 h; outline: as §1
LAMA-84 = experiment: Cytotoxicity against human LAMA-84 cells assessed as cell viability after 48 hrs by alamar blue assay; assay type: functional, cell-based; details: for IC50: LAMA-84, 48 h; outline: as §1
[5] = Cytotoxicity against human ARPE19 cells assessed as inhibition of cell growth after 96 hrs by alamar blue assay; assay type: cell-based; details: ARPE-19, 96 h; outline: as §2

| Compound | IC50 (HT-29 [1]) [µM] | IC50 [2] [µM] | Ratio IC50 (HT-29 [3]) | IC50 (SH-SY5Y) [µM] | IC50 (HepG2) [µM] | IC50 (PC-3) [µM] | further results |
| --- | --- | --- | --- | --- | --- | --- | --- |
| CC(C)CCC[C@@H](C)[C@H]1CC[C@H]2[C@@H]3[C@@H](O)C=C4[C@@H](O)[C@@H](O)CC[C@]4(C)[C@H]3CC[C@]12C | 15.4 | 25.6 | 1.66 |  |  |  |  |
| CC(C)CCC[C@@H](C)[C@H]1CC[C@H]2[C@@H]3[C@@H](O)C=C4C[C@@H](O)CC[C@]4(C)[C@H]3CC[C@]12C |  |  | 3.13 | 16.4 |  |  |  |
| CC(=O)O[C@@H]1[C@H]2[C@@H]3CC[C@H]([C@H](C)CCCC(C)C)[C@@]3(C)CC[C@@H]2[C@@]2(C)CC[C@H](O)C[C@]2(O)[C@@H]1O | 17 | 15.8 | 0.93 |  |  |  | IC50 (HT-29 [4]): 15.5 µM |
| CC(=O)O[C@H]1CC[C@]2(C)[C@H]3CC[C@]4(C)[C@@H]([C@H](C)CCCC(C)C)CC[C@H]4[C@@H]3[C@@H](OC(C)=O)C(=O)[C@@]2(O)C1 | 27.2 |  |  |  |  |  |  |
| CC(C)CCC[C@@H](C)[C@H]1CC[C@H]2[C@@H]3C(=O)C=C4C[C@@H](O)CC[C@]4(C)[C@H]3CC[C@]12C [7-OXOCHOLESTEROL] |  | 32.3 | 1.26 |  |  |  |  |
| CC(C)CCC[C@@H](C)[C@H]1CC[C@H]2[C@@H]3CC[C@@]4(O)[C@@H](O)[C@@H](O)CC[C@]4(C)[C@H]3CC[C@]12C | 34 |  |  |  | 34.4 | 35.1 | IC50 (A549): 31.8 µM |
| CC(=O)O[C@@H]1[C@H]2[C@@H]3CC[C@H]([C@H](C)CCCC(C)C)[C@@]3(C)CC[C@@H]2[C@@]2(C)CC[C@H](O)C[C@]2(O)[C@@H]1OC(C)=O | 13.1 | 11.2 | 0.85 | 13.8 | 11.7 | 10.3 | IC50 (BJ): 10.2 µM; Activity (BJ): Toxic; inhibition (A549): Dose-dependent effect; IC50 (A549): 13.9 µM; inhibition (HT-29 [1]): Dose-dependent effect; IC50 (HT-29 [4]): 14.9 µM; inhibition (HepG2): Dose-dependent effect; Activity [2]: Toxic; inhibition (PC-3): Dose-dependent effect; inhibition (MCF7): Dose-dependent effect; IC50 (MCF7): 13.2 µM; inhibition (SH-SY5Y): Dose-dependent effect; inhibition (LAMA-84): Dose-dependent effect; IC50 (LAMA-84): 6.4 µM |
| CC(C)CCC[C@@H](C)[C@H]1CC[C@H]2[C@@H]3[C@@H](O)[C@H](O)[C@H]4C[C@@H](O)CC[C@]4(C)[C@H]3CC[C@]12C | 14.9 | 19.1 | 1.28 |  |  |  |  |
| CC(=O)O[C@H]1CC[C@]2(C)[C@H]3CC[C@]4(C)[C@@H]([C@H](C)CCCC(C)C)CC[C@H]4[C@@H]3C[C@@H](O)[C@@]2(O)[C@H]1O | 17.7 | 28.8 | 1.63 |  |  |  | IC50 (HT-29 [4]): 14.2 µM |
| CC(=O)O[C@H]1C=C2C[C@@H](O)CC[C@]2(C)[C@H]2CC[C@]3(C)[C@@H]([C@H](C)CCCC(C)C)CC[C@H]3[C@H]12 | 26.8 |  |  |  |  |  | IC50 (HT-29 [4]): 24.6 µM |
| CO[C@@H]1C[C@H]2[C@@H]3CC[C@H]([C@H](C)CCCC(C)C)[C@@]3(C)CC[C@@H]2[C@@]2(C)CC[C@H](O)C[C@]12O | 10 | 25.8 | 2.58 |  | 13.3 | 17.4 | IC50 (BJ): 17.4 µM; IC50 (LAMA-84): 4.3 µM |
| CC(C)CCC[C@@H](C)[C@H]1CC[C@H]2[C@@H]3C[C@@H](O)[C@@]4(O)[C@@H](O)[C@@H](O)CC[C@]4(C)[C@H]3CC[C@]12C | 9.1 | 20.4 | 2.24 | 14.5 | 12.7 | 17.1 | IC50 (BJ): 17.8 µM; Activity (BJ): Non-toxic; inhibition (A549): Dose-dependent effect; inhibition (HT-29 [1]): Dose-dependent effect; inhibition (HepG2): Dose-dependent effect; Activity [2]: Non-toxic; inhibition (PC-3): Dose-dependent effect; inhibition (MCF7): Dose-dependent effect; IC50 (MCF7): 14.5 µM; inhibition (SH-SY5Y): Dose-dependent effect; inhibition (LAMA-84): Dose-dependent effect; IC50 (LAMA-84): 5.1 µM |
| CC(C)CCC[C@@H](C)[C@H]1CC[C@H]2[C@@H]3C(=O)[C@H](O)[C@@]4(O)C[C@@H](O)CC[C@]4(C)[C@H]3CC[C@]12C | 15.2 | 25.7 | 1.69 |  |  |  |  |
| CC(=O)O[C@H]1CC[C@]2(C)[C@H]3CC[C@]4(C)[C@@H]([C@H](C)CCCC(C)C)CC[C@H]4[C@@H]3[C@@H](OC(C)=O)[C@@H](OC(C)=O)[C@@]2(O)C1 | 27 |  |  |  |  |  | IC50 (HT-29 [4]): 26.7 µM |
| CC(=O)N[C@@H]1C[C@H]2[C@@H]3CC[C@H]([C@H](C)CCCC(C)C)[C@@]3(C)CC[C@@H]2[C@@]2(C)CC[C@H](O)C[C@]12O | 14.5 | 19 | 1.31 |  | 11.6 | 19.2 | IC50 (A549): 14.5 µM |
| CC(C)CCC[C@@H](C)[C@H]1CC[C@H]2[C@@H]3C[C@@H](O)[C@@]4(O)C[C@@H](O)CC[C@]4(C)[C@H]3CC[C@]12C [CHOLESTAN-3beta,5alpha,6beta-TRIOL] |  |  | 1.48 | 17.2 |  |  |  |
| CC(C)CCC[C@@H](C)[C@H]1CC[C@H]2[C@@H]3C(=O)C(O)=C4C[C@@H](O)CC[C@]4(C)[C@H]3CC[C@]12C | 36.7 |  |  |  |  |  |  |
| CC(C)CCC[C@@H](C)[C@H]1CC[C@H]2[C@@H]3CC(=O)[C@@]4(O)C[C@@H](O)CC[C@]4(C)[C@H]3CC[C@]12C |  | 33.9 | 1.99 |  |  |  |  |
| COc1cccc2c1C(=O)c1c(O)c3c(c(O)c1C2=O)C[C@@](O)(C(=O)CO)C[C@@H]3O[C@H]1C[C@H](N)[C@H](O)[C@H](C)O1 [DOXORUBICIN] |  |  |  | 0.5 |  |  |  |
| CC(C)CCC[C@@H](C)[C@H]1CC[C@H]2[C@@H]3[C@@H](O)[C@@H](O)[C@@]4(O)C[C@@H](O)CC[C@]4(C)[C@H]3CC[C@]12C | 13.9 | 21.4 | 1.54 | 20.2 | 13.8 | 17.4 | IC50 (BJ): 19.3 µM; Activity (BJ): Non-toxic; inhibition (A549): Dose-dependent effect; IC50 (A549): 17.3 µM; inhibition (HT-29 [1]): Dose-dependent effect; inhibition (HepG2): Dose-dependent effect; Activity [2]: Non-toxic; inhibition (PC-3): Dose-dependent effect; inhibition (MCF7): Dose-dependent effect; IC50 (MCF7): 13.1 µM; inhibition (SH-SY5Y): Dose-dependent effect; inhibition (LAMA-84): Dose-dependent effect; IC50 (LAMA-84): 5.1 µM |
| CC(=O)O[C@@H]1C[C@H]2[C@@H]3CC[C@H]([C@H](C)CCCC(C)C)[C@@]3(C)CC[C@@H]2[C@@]2(C)CC[C@H](O)C[C@]12O | 6.8 | 17.9 | 2.58 | 12.2 | 11.9 | 13.2 | IC50 (BJ): 13.4 µM; IC50 (A549): 13.3 µM; IC50 (HT-29 [4]): 6.6 µM; IC50 (MCF7): 11 µM; IC50 (LAMA-84): 3.9 µM |
| CC(C)CCC[C@@H](C)[C@H]1CC[C@H]2[C@@H]3C/C(=N\O)[C@@]4(O)C[C@@H](O)CC[C@]4(C)[C@H]3CC[C@]12C | 11.9 | 23.7 | 1.99 | 16.8 | 13.2 | 15 | IC50 (BJ): 17.1 µM; IC50 (A549): 15 µM |
| CC(=O)O[C@H]1CC[C@]2(C)[C@H]3CC[C@]4(C)[C@@H]([C@H](C)CCCC(C)C)CC[C@H]4[C@@H]3C[C@@H](O)[C@@]2(O)C1 |  | > 60 | >3.09 |  |  |  | IC50 [5]: 53 µM |
| CCCO[C@@H]1C[C@H]2[C@@H]3CC[C@H]([C@H](C)CCCC(C)C)[C@@]3(C)CC[C@@H]2[C@@]2(C)CC[C@H](O)C[C@]12O | 25.9 |  |  |  |  |  |  |
| CCCCCCCCCCCC(=O)O[C@H]1CC[C@@]2(C)C(=C[C@H](O)[C@H]3[C@@H]4CC[C@H]([C@H](C)CCCC(C)C)[C@@]4(C)CC[C@@H]32)C1 | > 50 |  |  |  |  |  | IC50 (HT-29 [4]): > 50 µM |
| CO[C@]12C[C@@H](O)CC[C@]1(C)[C@H]1CC[C@]3(C)[C@@H]([C@H](C)CCCC(C)C)CC[C@H]3[C@@H]1C[C@H]2O | 36.1 |  |  |  |  |  |  |
